Data reported in ChEMBL document CHEMBL4014276, “Diphenylurea derivatives for combating methicillin- and vancomycin-resistant Staphylococcus aureus” (Eur J Med Chem, 2017).
Converted amounts (≈) assume the structure as drawn. The source made the active and inactive calls. No cut-off for these calls is given here.

What was measured:
Staphylococcus aureus [1] = test: Antibacterial activity against methicillin-resistant Staphylococcus aureus USA400 NRS123 clinical isolate after 20 hrs by broth microdilution method; assay type: functional; details: USA400 NRS123, 20 h
Method in brief: (§1)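 CLSI broth microdilution in cation-adjusted Mueller Hinton broth; compounds serially diluted, triplicate samples; 37 °C, 20 h. MIC read visually as lowest concentration with no visible growth; mean of triplicate determinations reported.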

Staphylococcus aureus [2] = test: Bactericidal activity against vancomycin-resistant Staphylococcus aureus VRSA10 after 18 hrs by broth microdilution method; assay type: functional; details: VRSA10, 18 h
Method in brief: (§2)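 From MIC wells without visible growth, 5 uL spotted onto Tryptic soy agar, incubated 37 °C for at least 18 h; MBC taken as lowest concentration giving 99.9% growth inhibition.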

Staphylococcus aureus [3] = test: Antibacterial activity against methicillin-resistant Staphylococcus aureus USA100 NRS382 clinical isolate preincubated followed by bacterial subculturing for 2 weeks; assay type: functional
Staphylococcus aureus [4] = test: Bactericidal activity against methicillin-resistant Staphylococcus aureus USA200 NRS383 clinical isolate after 18 hrs by broth microdilution method; assay type: functional; details: USA200 NRS383, 18 h; method in brief: as §2
Staphylococcus aureus [5] = test: Bactericidal activity against methicillin-resistant Staphylococcus aureus USA100 NRS382 clinical isolate after 18 hrs by broth microdilution method; assay type: functional; details: USA100 NRS382, 18 h; method in brief: as §2
Staphylococcus aureus [6] = test: Antibacterial activity against methicillin-resistant Staphylococcus aureus USA100 NRS382 clinical isolate after 20 hrs by broth microdilution method; assay type: functional; details: USA100 NRS382, 20 h; method in brief: as §1
Staphylococcus aureus [7] = test: Bactericidal activity against methicillin-resistant Staphylococcus aureus USA300 NRS384 clinical isolate after 18 hrs by broth microdilution method; assay type: functional; details: USA300 NRS384, 18 h; method in brief: as §2
Staphylococcus aureus [8] = test: Antibacterial activity against vancomycin-resistant Staphylococcus aureus VRSA4 after 20 hrs by broth microdilution method; assay type: functional; details: VRSA4, 20 h; method in brief: as §1
Staphylococcus aureus [9] = test: Bactericidal activity against vancomycin-resistant Staphylococcus aureus VRSA4 after 18 hrs by broth microdilution method; assay type: functional; details: VRSA4, 18 h; method in brief: as §2
Staphylococcus aureus [10] = test: Antibacterial activity against methicillin-resistant Staphylococcus aureus USA300 NRS384 clinical isolate preincubated followed by bacterial subculturing for 2 weeks; assay type: functional
Staphylococcus aureus [11] = test: Bactericidal activity against methicillin-resistant Staphylococcus aureus USA400 NRS123 clinical isolate after 18 hrs by broth microdilution method; assay type: functional; details: USA400 NRS123, 18 h; method in brief: as §2
Staphylococcus aureus [12] = test: Antibacterial activity against methicillin-resistant Staphylococcus aureus USA400 NRS123 clinical isolate preincubated followed by bacterial subculturing for 2 weeks; assay type: functional
Staphylococcus aureus [13] = test: Antibacterial activity against methicillin-resistant Staphylococcus aureus USA300 NRS384 clinical isolate after 20 hrs by broth microdilution method; assay type: functional; details: USA300 NRS384, 20 h; method in brief: as §1
Staphylococcus aureus [14] = test: Antibacterial activity against vancomycin-resistant Staphylococcus aureus VRSA10 after 20 hrs by broth microdilution method; assay type: functional; details: VRSA10, 20 h; method in brief: as §1
Staphylococcus aureus [15] = test: Antibacterial activity against Staphylococcus aureus RN4220 NRS107 clinical isolate after 20 hrs by broth microdilution method; assay type: functional; details: RN4220 NRS107, 20 h; method in brief: as §1
Staphylococcus aureus [16] = test: Antibacterial activity against methicillin-resistant Staphylococcus aureus USA200 NRS383 clinical isolate preincubated followed by bacterial subculturing for 2 weeks; assay type: functional
Staphylococcus aureus [17] = test: Antibacterial activity against methicillin-resistant Staphylococcus aureus USA200 NRS383 clinical isolate after 20 hrs by broth microdilution method; assay type: functional; details: USA200 NRS383, 20 h; method in brief: as §1
Staphylococcus aureus [18] = test: Bactericidal activity against Staphylococcus aureus RN4220 NRS107 clinical isolate after 18 hrs by broth microdilution method; assay type: functional; details: RN4220 NRS107, 18 h; method in brief: as §2
[19] = Half life in human liver microsomes in presence of NADPH by LC-MS/MS method; assay type: ADME, microsome
[20] = Intrinsic clearance in human liver microsomes in presence of NADPH by LC-MS/MS method; assay type: ADME, microsome; details: read-out: CLH

Question: With C/C(=N\NC(=N)N)c1ccc(NC(=O)Cc2cc(F)cc(F)c2)cc1 as the compound, how does the MIC (Staphylococcus aureus [1]) read?
Answer: The MIC was 16 µg/mL (≈ 46.3 µM).

Question: Which results are given for CCCCCCCOc1ccc(NC(=O)Nc2ccc(/C(C)=N/NC(=N)N)cc2)cc1?
Answer: MBC (Staphylococcus aureus [2]): 16 µg/mL (≈ 37.7 µM); Activity (Staphylococcus aureus [3]): Active; MBC (Staphylococcus aureus [4]): 8 µg/mL (≈ 18.8 µM); MBC (Staphylococcus aureus [5]): 16 µg/mL (≈ 37.7 µM); MIC (Staphylococcus aureus [6]): 16 µg/mL (≈ 37.7 µM); MBC (Staphylococcus aureus [7]): 16 µg/mL (≈ 37.7 µM); MIC (Staphylococcus aureus [8]): 8 µg/mL (≈ 18.8 µM); MIC (Staphylococcus aureus [1]): 16 µg/mL (≈ 37.7 µM); MBC (Staphylococcus aureus [9]): 8 µg/mL (≈ 18.8 µM); Activity (Staphylococcus aureus [10]): Active; MBC (Staphylococcus aureus [11]): 16 µg/mL (≈ 37.7 µM); Activity (Staphylococcus aureus [12]): Active; MIC (Staphylococcus aureus [13]): 16 µg/mL (≈ 37.7 µM); MIC (Staphylococcus aureus [14]): 16 µg/mL (≈ 37.7 µM); MIC (Staphylococcus aureus [15]): 8 µg/mL (≈ 18.8 µM); Activity (Staphylococcus aureus [16]): Active; MIC (Staphylococcus aureus [17]): 8 µg/mL (≈ 18.8 µM); MBC (Staphylococcus aureus [18]): 8 µg/mL (≈ 18.8 µM)

Question: With C/C(=N\NC(=N)N)c1ccc(NC(=O)Nc2ccc(OC3CCCC3)cc2)cc1 as the compound, how does the Activity (Staphylococcus aureus [3]) read?
Answer: Its Activity is “Active”.

Question: And the MBC (Staphylococcus aureus [4])?
Answer: Its MBC is 128 µg/mL (≈ 324 µM).

Question: What about the MBC (Staphylococcus aureus [5]) of the same compound?
Answer: The MBC was 64 µg/mL (≈ 162 µM).

Question: What about the MIC (Staphylococcus aureus [6]) of the same compound?
Answer: Its MIC is 64 µg/mL (≈ 162 µM).

Question: And the Activity (Staphylococcus aureus [10])?
Answer: The Activity was “Active”.

Question: What about the Activity (Staphylococcus aureus [12]) of the same compound?
Answer: The Activity was “Active”.

Question: What about the Activity (Staphylococcus aureus [16]) of the same compound?
Answer: The Activity was “Active”.

Question: And the MIC (Staphylococcus aureus [17])?
Answer: The MIC was 64 µg/mL (≈ 162 µM).

Question: What does the source list for CCCCCCCCCOc1ccc(NC(=O)Nc2ccc(/C(C)=N/NC(=N)N)cc2)cc1?
Answer: MBC (Staphylococcus aureus [2]): 32 µg/mL (≈ 70.7 µM); Activity (Staphylococcus aureus [3]): Active; MBC (Staphylococcus aureus [4]): 32 µg/mL (≈ 70.7 µM); MBC (Staphylococcus aureus [5]): 32 µg/mL (≈ 70.7 µM); MIC (Staphylococcus aureus [6]): 32 µg/mL (≈ 70.7 µM); MBC (Staphylococcus aureus [7]): 32 µg/mL (≈ 70.7 µM); MIC (Staphylococcus aureus [8]): 16 µg/mL (≈ 35.4 µM); MIC (Staphylococcus aureus [1]): 32 µg/mL (≈ 70.7 µM); MBC (Staphylococcus aureus [9]): 16 µg/mL (≈ 35.4 µM); Activity (Staphylococcus aureus [10]): Active; MBC (Staphylococcus aureus [11]): 64 µg/mL (≈ 141 µM); Activity (Staphylococcus aureus [12]): Active; MIC (Staphylococcus aureus [13]): 32 µg/mL (≈ 70.7 µM); MIC (Staphylococcus aureus [14]): 32 µg/mL (≈ 70.7 µM); MIC (Staphylococcus aureus [15]): 32 µg/mL (≈ 70.7 µM); Activity (Staphylococcus aureus [16]): Active; MIC (Staphylococcus aureus [17]): 16 µg/mL (≈ 35.4 µM); MBC (Staphylococcus aureus [18]): 64 µg/mL (≈ 141 µM)

Question: Which results are given for CCCOc1ccc(NC(=O)Nc2ccc(/C(C)=N/NC(=N)N)cc2)cc1?
Answer: MBC (Staphylococcus aureus [2]): 16 µg/mL (≈ 43.4 µM); Activity (Staphylococcus aureus [3]): Active; MBC (Staphylococcus aureus [4]): 16 µg/mL (≈ 43.4 µM); MBC (Staphylococcus aureus [5]): 8 µg/mL (≈ 21.7 µM); MIC (Staphylococcus aureus [6]): 8 µg/mL (≈ 21.7 µM); MBC (Staphylococcus aureus [7]): 16 µg/mL (≈ 43.4 µM); MIC (Staphylococcus aureus [8]): 8 µg/mL (≈ 21.7 µM); MIC (Staphylococcus aureus [1]): 4 µg/mL (≈ 10.9 µM); MBC (Staphylococcus aureus [9]): 8 µg/mL (≈ 21.7 µM); Activity (Staphylococcus aureus [10]): Active; MBC (Staphylococcus aureus [11]): 16 µg/mL (≈ 43.4 µM); Activity (Staphylococcus aureus [12]): Active; MIC (Staphylococcus aureus [13]): 8 µg/mL (≈ 21.7 µM); MIC (Staphylococcus aureus [14]): 8 µg/mL (≈ 21.7 µM); MIC (Staphylococcus aureus [15]): 8 µg/mL (≈ 21.7 µM); Activity (Staphylococcus aureus [16]): Active; MIC (Staphylococcus aureus [17]): 8 µg/mL (≈ 21.7 µM); MBC (Staphylococcus aureus [18]): 8 µg/mL (≈ 21.7 µM)

Question: For C/C(=N\NC(=N)N)c1ccc(NC(=O)c2ccc3c(c2)OCCN3C)cc1, which MIC (Staphylococcus aureus [1]) is on record?
Answer: The MIC was 16 µg/mL (≈ 43.7 µM).

Question: With C/C(=N\NC(=N)N)c1ccc(NC(=O)c2cc(F)c(F)c(F)c2)cc1 as the compound, how does the MIC (Staphylococcus aureus [1]) read?
Answer: The MIC was 16 µg/mL (≈ 45.8 µM).

Question: With C/C(=N\NC(=N)N)c1ccc(NC(=O)Nc2ccc(I)cc2)cc1 as the compound, how does the MIC (Staphylococcus aureus [1]) read?
Answer: The MIC was 10 µg/mL (≈ 22.9 µM).

Question: For CC(=O)Oc1ccccc1C(=O)Nc1ccc(/C(C)=N/NC(=N)N)cc1, which MIC (Staphylococcus aureus [1]) is on record?
Answer: Its MIC is greater than 32 µg/mL.

Question: Which results are given for CCCCCCCCOc1ccc(NC(=O)Nc2ccc(/C(C)=N/NC(=N)N)cc2)cc1?
Answer: MBC (Staphylococcus aureus [2]): 32 µg/mL (≈ 73 µM); Activity (Staphylococcus aureus [3]): Active; MBC (Staphylococcus aureus [4]): 16 µg/mL (≈ 36.5 µM); MBC (Staphylococcus aureus [5]): 32 µg/mL (≈ 73 µM); MIC (Staphylococcus aureus [6]): 16 µg/mL (≈ 36.5 µM); MBC (Staphylococcus aureus [7]): 16 µg/mL (≈ 36.5 µM); MIC (Staphylococcus aureus [8]): 16 µg/mL (≈ 36.5 µM); MIC (Staphylococcus aureus [1]): 32 µg/mL (≈ 73 µM); MBC (Staphylococcus aureus [9]): 32 µg/mL (≈ 73 µM); Activity (Staphylococcus aureus [10]): Active; MBC (Staphylococcus aureus [11]): 32 µg/mL (≈ 73 µM); Activity (Staphylococcus aureus [12]): Active; MIC (Staphylococcus aureus [13]): 16 µg/mL (≈ 36.5 µM); MIC (Staphylococcus aureus [14]): 16 µg/mL (≈ 36.5 µM); MIC (Staphylococcus aureus [15]): 16 µg/mL (≈ 36.5 µM); Activity (Staphylococcus aureus [16]): Active; MIC (Staphylococcus aureus [17]): 16 µg/mL (≈ 36.5 µM); MBC (Staphylococcus aureus [18]): 32 µg/mL (≈ 73 µM)

Question: What does the source list for CCCCCCOc1ccc(NC(=O)Nc2ccc(/C(C)=N/NC(=N)N)cc2)cc1?
Answer: MBC (Staphylococcus aureus [2]): 8 µg/mL (≈ 19.5 µM); Activity (Staphylococcus aureus [3]): Active; MBC (Staphylococcus aureus [4]): 8 µg/mL (≈ 19.5 µM); MBC (Staphylococcus aureus [5]): 4 µg/mL (≈ 9.74 µM); MIC (Staphylococcus aureus [6]): 4 µg/mL (≈ 9.74 µM); MBC (Staphylococcus aureus [7]): 16 µg/mL (≈ 39 µM); MIC (Staphylococcus aureus [8]): 8 µg/mL (≈ 19.5 µM); MIC (Staphylococcus aureus [1]): 8 µg/mL (≈ 19.5 µM); MBC (Staphylococcus aureus [9]): 8 µg/mL (≈ 19.5 µM); Activity (Staphylococcus aureus [10]): Active; MBC (Staphylococcus aureus [11]): 16 µg/mL (≈ 39 µM); Activity (Staphylococcus aureus [12]): Active; MIC (Staphylococcus aureus [13]): 8 µg/mL (≈ 19.5 µM); MIC (Staphylococcus aureus [14]): 8 µg/mL (≈ 19.5 µM); MIC (Staphylococcus aureus [15]): 8 µg/mL (≈ 19.5 µM); Activity (Staphylococcus aureus [16]): Active; MIC (Staphylococcus aureus [17]): 4 µg/mL (≈ 9.74 µM); MBC (Staphylococcus aureus [18]): 8 µg/mL (≈ 19.5 µM)

Question: Which Activity (Staphylococcus aureus [3]) does the source give for C/C(=N\NC(=N)N)c1ccc(NC(=O)Nc2ccc(C(C)(C)C)cc2)cc1 here?
Answer: Its Activity is “Active”.

Question: And the MBC (Staphylococcus aureus [5])?
Answer: Its MBC is 128 µg/mL (≈ 349 µM).

Question: What about the MIC (Staphylococcus aureus [6]) of the same compound?
Answer: Its MIC is 64 µg/mL (≈ 175 µM).

Question: What about the half-life [19] of the same compound?
Answer: The half-life was 2.9 h.

Question: And the Activity (Staphylococcus aureus [10])?
Answer: Its Activity is “Active”.

Question: And the Activity (Staphylococcus aureus [12])?
Answer: Its Activity is “Active”.

Question: And the Activity (Staphylococcus aureus [16])?
Answer: Its Activity is “Active”.

Question: And the microsomal CLint [20]?
Answer: Its microsomal CLint is 20 µL/min/mg.
